This sample holds only a part of the variants without activity.
B1: tRNA (parent)
chain: GUUCCGUUGGCGUAAUGGUAACGCGUCUCCCUCCUAAGGAGAAGACUGCGGGUUCGAGUCCCGUACGGAACG

Variants of: B1
Test: yeast fitness relative to wild type (ratio to wild type); higher = fitter; tRNA-Arg(CCU), competitive growth, 37 C, YPD
In short: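 The tRNA-Arg(CCU) gene variants were made by chemical synthesis with a 3% per-site mutation rate at 69 sites and inserted at the native genomic locus of Saccharomyces cerevisiae. After pooling, the strains were competed in YPD at 37°C for 24 hours in six parallel replicates. Gene amplicons from the start population and each end population were read by 100-nucleotide paired-end sequencing, and Darwinian fitness relative to wild type was taken from genotype frequency changes. Genotypes needed ≥ 100 starting reads, and estimates < 0.5 were set to 0.5.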

First: GUUCCGUUGGCGUAAUGGUAACGCGUCUCCCUCAUAAGGAGAAGACUGCGGGUUCGAGUGCCGUACGGAACG [C34A C60G]
Second: GUUCCGUUGGCGUAAUGGUAACGCGUCUCCCUCAUAAGGAGAAAACUGCGGGUUCGUGUCCCGUACGGAACG [C34A G44A A57U]
The yeast fitness of the first is higher: 0.664 for the first, at most 0.5 for the second.

Compared with GUUCCGUUGGCGUAAUGGUAACGCGUCUCCCUCAUAAGGAGAAGACUGCGGGUUCGAGUCCGGUACGGAACG [C34A C62G], GUUCCGUUGGCGUAAUGGUAACGCGUCUCCCUCAUAAGGAGAAGACUGCGGGUUCGAGUCCCGUACGAAACG [C34A G68A] is lower in yeast fitness: 0.675 for the first, 0.647 for the second.

First: GUUCCGUUGGCGUAAUGGUAACGCGUCUCCCUCAUAAGGAGAAGACUGCGGGUCCGAGUCCCGUACGGAACG [C34A U54C]
Second: GUUCCGUUGGCGUAAUGGUAACGCGUCUCCCUCGUGAGGAGAAGACUGCGGGUUCGAGUGCCGUACGGAACG [C34G A36G C60G]
The yeast fitness of the first is lower: 0.566 for the first, 0.642 for the second.

GUUCCGUUGGCGUAAUGGUAACGCGUCUCCCUCAUAAGGAGAAGACUGCGCGUUCGAGUCCCGUACGGAACG [C34A G51C] and GUUCCGUUGGCGUAAUGGUAACGCGUCUCCCUCAUAAGGAAAAGAAUGCGGGUUCGAGUCCCGUACGGAACG [C34A G41A C46A] cannot be ordered by yeast fitness: at most 0.5 for the first, at most 0.5 for the second.

First: GUUCCGUUGGCGUAAUGGUAACGCGUCUCCCUCAUAAGGAGAAGACUGCGGGUUCGAGUCGCGUACGCAACG [C34A C61G G68C]
Second: GUUCCGUUGGCGUAAUGGUAACGCGUCUCCCUCAUAAGGAGAAAAUUGCGGGUUCGAGUCCCGUACGAAACG [C34A G44A C46U G68A]
The yeast fitness of the first is lower: 0.538 for the first, 0.56 for the second.

GUUCCGUUGGCGUAAUGGUAACGCGUCUCCCUCAUAAGGAGAAGACUGCGGGUUCCAAUCCCCUUCGGAACG [C34A G56C G58A G63C A65U] and GUUCCGUUGGCGUAAUGGUAACGCGUCUCCCUCGUAAGGGGAAGAGUGAGGGUUCGAGUCCCGUAAGGUACG [C34G A40G C46G C49A C66A A69U] cannot be ordered by yeast fitness: at most 0.5 for the first, at most 0.5 for the second.

Compared with GUUCCGUUGGCGUAAUGGUAACGCGUCUCCCUCAUAAGGAGAAGACUGCGGGUUCGAGUCGCGUACGGAACG [C34A C61G], GUUCCGUUGGCGUAAUGGUAACGCGUCUCCCUCAUAAGAAGAAGACUGCGGGUUCGAGUCCCGUACGGAACG [C34A G39A] is higher in yeast fitness: at most 0.5 for the first, 0.734 for the second.

Going from GUUCCGUUGGCGUAAUGGUAACGCGUCUCCCUCAUAAGGAGAACACUGCGGGUUCGAGUCCCGUACGGAUCG [C34A G44C A70U] to GUUCCGUUGGCGUAAUGGUAACGCGUCUCCCUCGUAAGGAGAAGACUGCGGGUUCGAGUCCCGUACGGAACG [C34G], the yeast fitness rises from 0.54 to 0.65.

Compared with GUUCCGUUGGCGUAAUGGUAACGCGUCUCCCUCGUAAGGUGACGACUGGAGGUUCGAGUUCCGUACGGAACG [C34G A40U A43C C49G G50A C60U], GUUCCGUUGGCGUAAUGGUAACGCGUCUCCCUCGUAAGGCGAAGACUGCGGGUUCGAGUCCUGUACGGUACG [C34G A40C C62U A69U] is higher in yeast fitness: at most 0.5 for the first, 0.573 for the second.

GUUCCGUUGGCGUAAUGGUAACGCGUCUCCCUCGUAAGGAGGACACUGCGGGUUCGAGUCCCGUAAGGAACG [C34G A42G G44C C66A] and GUUCCGUUGGCGUAAUGGUAACGCGUCUCCCUCGUACAGAGAAGACUGCGGGUUCGAGUCCCGUAUGGAACG [C34G A37C G38A C66U] cannot be ordered by yeast fitness: at most 0.5 for the first, at most 0.5 for the second.

GUUCCGUUGGCGUAAUGGUAACGCGUCUCCCUCGUAAGGAGUAGACUGCGGGUUCGAGUCUCGUACGGAACG [C34G A42U C61U] and GUUCCGUUGGCGUAAUGGUAACGCGUCUCCCUCGUAUGGAGAAGACUGCGGGUUCGAGUCCAGUACGGAACG [C34G A37U C62A] cannot be ordered by yeast fitness: at most 0.5 for the first, at most 0.5 for the second.

Compared with GUUCCGUUGGCGUAAUGGUAACGCGUCUCCCUCGUAAGGAGGAGACUGCGGGUUCGAGUCCCGUAUGGAACG [C34G A42G C66U], GUUCCGUUGGCGUAAUGGUAACGCGUCUCCCUCAUAAGGAGAAGACUGCGAGUUCGAGUCGCGUACGGUACG [C34A G51A C61G A69U] is lower in yeast fitness: 1.03 for the first, 0.606 for the second.

First: GUUCCGUUGGCGUAAUGGUAACGCGUCUCCCUCGUGAGGAGAAGACUGCGGAUUCGAGUCCCGUAUGGAACG [C34G A36G G52A C66U]
Second: GUUCCGUUGGCGUAAUGGUAACGCGUCUCCCUCGUAAGGCGAAGACUGCGGGUUCGAGUCCCGUACGGAACG [C34G A40C]
The yeast fitness of the first is lower: at most 0.5 for the first, 0.636 for the second.

First: GUUCCGUUGGCGUAAUGGUAACGCGUCUCCCUCGUAAGGUGAAGACUGCGGGUUCGAGUCCCGUACGGAACG [C34G A40U]
Second: GUUCCGUUGGCGUAAUGGUAACGCGUCUCCCUCGUAGGGAGAAGACUGCGGGUUCGAGUCCCGUACGGAACG [C34G A37G]
The yeast fitness of the first is lower: 0.596 for the first, 0.725 for the second.

GUUCCGUUGGCGUAAUGGUAACGCGUCUCCCUCAUAAGGAGAAGACAGCGGGUUCGAGUCGCGUACGGAACG [C34A U47A C61G] and GUUCCGUUGGCGUAAUGGUAACGCGUCUCCCUCGUAAGGAGGAGACUGAGGGUUCGAGUCCCGUACGGAACG [C34G A42G C49A] cannot be ordered by yeast fitness: at most 0.5 for the first, at most 0.5 for the second.

Compared with GUUCCGUUGGCGUAAUGGUAACGCGUCUCCCUCGUUAGGAGAAGACUGCGGGUUCGAGUCCUGUACGGAACG [C34G A36U C62U], GUUCCGUUGGCGUAAUGGUAACGCGUCUCCCUCAUAAGGAGAAGACUGCGGAUUCGAGUCCCGUACGGAACG [C34A G52A] is higher in yeast fitness: at most 0.5 for the first, 0.741 for the second.

Compared with GUUCCGUUGGCGUAAUGGUAACGCGUCUCCCUCAUAAGGAGAAGACUGCGGCUUCGAGUCCCGUACGGAACG [C34A G52C], GUUCCGUUGGCGUAAUGGUAACGCGUCUCCCUCGUAAGGAGCAGACUGCGGGUUAGAGUUCCGUACGGAACG [C34G A42C C55A C60U] is lower in yeast fitness: 0.721 for the first, at most 0.5 for the second.

Going from GUUCCGUUGGCGUAAUGGUAACGCGUCUCCCUCAUAAGGAGAAGACUGAGGGUUCGAGGCCCGUACGGAACG [C34A C49A U59G] to GUUCCGUUGGCGUAAUGGUAACGCGUCUCCCUCGUAAGGGGAAGACUGCGGGAUCGAGUCCCGUACGCAACG [C34G A40G U53A G68C], the yeast fitness falls from 0.654 to at most 0.5.

In the case of GUUCCGUUGGCGUAAUGGUAACGCGUCUCCCUCGUACGGAGAAGACUGCGGGUUCGACUCCCGUACGGAACG [C34G A37C G58C], the yeast fitness is reported as at most 0.5.

Source: the RNAGym collection of RNA variant scans (doi:10.1126/science.aae0568)
